Test results as given in ChEMBL document CHEMBL4033781 (J Med Chem, 2018).
Calls of active or inactive are those of the source. The calls are words filed in the database; no cut-off is given here.

What was measured:
[1] = biological target: N+/K+ ATPase alpha-4/beta-1 (Rattus norvegicus, UniProt Q64541); test: Inhibition of recombinant rat Na+/K+-ATPase alpha4/beta1 expressed in baculovirus infected insect Sf9 cell membranes using [gamma-32P]ATP as substrate preincubated for 10 mins followed by substrate addition measured after 30 mins in presence of Na+, K+ and Mg2+ by liquid scintillation counting
N+/K+ ATPase alpha-4/beta-1, sequence (Q64541 whole entry, other chains not shown, canonical isoform): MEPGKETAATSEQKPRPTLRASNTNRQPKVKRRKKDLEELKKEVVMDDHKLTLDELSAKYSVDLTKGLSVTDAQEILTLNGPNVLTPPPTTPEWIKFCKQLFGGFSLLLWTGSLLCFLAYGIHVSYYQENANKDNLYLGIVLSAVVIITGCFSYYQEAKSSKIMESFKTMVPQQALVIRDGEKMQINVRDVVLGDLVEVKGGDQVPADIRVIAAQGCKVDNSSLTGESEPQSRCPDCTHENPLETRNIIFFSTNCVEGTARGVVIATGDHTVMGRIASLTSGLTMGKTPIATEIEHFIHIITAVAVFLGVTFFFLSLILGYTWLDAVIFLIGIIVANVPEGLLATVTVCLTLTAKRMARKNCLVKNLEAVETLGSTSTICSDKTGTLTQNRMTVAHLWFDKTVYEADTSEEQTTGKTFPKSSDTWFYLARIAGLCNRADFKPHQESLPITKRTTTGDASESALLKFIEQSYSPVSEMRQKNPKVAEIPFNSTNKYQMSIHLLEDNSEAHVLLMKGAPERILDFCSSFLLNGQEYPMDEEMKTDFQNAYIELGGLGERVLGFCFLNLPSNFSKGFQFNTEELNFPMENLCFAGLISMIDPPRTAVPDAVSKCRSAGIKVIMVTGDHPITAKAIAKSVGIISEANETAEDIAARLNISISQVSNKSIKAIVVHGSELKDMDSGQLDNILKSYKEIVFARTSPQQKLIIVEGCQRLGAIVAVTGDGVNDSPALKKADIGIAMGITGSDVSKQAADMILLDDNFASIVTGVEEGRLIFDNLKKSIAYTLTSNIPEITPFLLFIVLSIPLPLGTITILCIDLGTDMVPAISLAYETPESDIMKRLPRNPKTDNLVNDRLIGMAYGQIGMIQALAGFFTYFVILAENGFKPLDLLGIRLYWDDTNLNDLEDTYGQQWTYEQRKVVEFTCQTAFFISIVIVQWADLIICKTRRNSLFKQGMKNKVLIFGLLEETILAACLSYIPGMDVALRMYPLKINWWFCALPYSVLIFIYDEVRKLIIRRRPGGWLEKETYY
Procedure, shortened: (§1)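 Rat α/β1 isoforms were expressed in baculovirus-infected Sf9 cells (72 h, 27 °C), washed in 10 mM imidazole-HCl pH 7.5 with 1 mM EGTA, and homogenised. Homogenates were assayed in 120 mM NaCl, 30 mM KCl, 3 mM MgCl₂, 0.2 mM EGTA and 30 mM Tris-HCl pH 7.4. Reactions were started with 2 mM γ[³²P]-ATP (final) and run 30 min at 37 °C. Released ³²Pi was extracted as phosphomolybdate into isobutanol and scintillation counted. IC50 came from single-site dose–response fits.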

[2] = biological target: T1, Voltage-gated inwardly rectifying potassium channel KCNH2 (Homo sapiens, UniProt Q12809); test: Displacement of Tracer Red from human ERG expressed in cell membranes by fluorescence polarization assay
T1 sequence (Q12809 whole entry): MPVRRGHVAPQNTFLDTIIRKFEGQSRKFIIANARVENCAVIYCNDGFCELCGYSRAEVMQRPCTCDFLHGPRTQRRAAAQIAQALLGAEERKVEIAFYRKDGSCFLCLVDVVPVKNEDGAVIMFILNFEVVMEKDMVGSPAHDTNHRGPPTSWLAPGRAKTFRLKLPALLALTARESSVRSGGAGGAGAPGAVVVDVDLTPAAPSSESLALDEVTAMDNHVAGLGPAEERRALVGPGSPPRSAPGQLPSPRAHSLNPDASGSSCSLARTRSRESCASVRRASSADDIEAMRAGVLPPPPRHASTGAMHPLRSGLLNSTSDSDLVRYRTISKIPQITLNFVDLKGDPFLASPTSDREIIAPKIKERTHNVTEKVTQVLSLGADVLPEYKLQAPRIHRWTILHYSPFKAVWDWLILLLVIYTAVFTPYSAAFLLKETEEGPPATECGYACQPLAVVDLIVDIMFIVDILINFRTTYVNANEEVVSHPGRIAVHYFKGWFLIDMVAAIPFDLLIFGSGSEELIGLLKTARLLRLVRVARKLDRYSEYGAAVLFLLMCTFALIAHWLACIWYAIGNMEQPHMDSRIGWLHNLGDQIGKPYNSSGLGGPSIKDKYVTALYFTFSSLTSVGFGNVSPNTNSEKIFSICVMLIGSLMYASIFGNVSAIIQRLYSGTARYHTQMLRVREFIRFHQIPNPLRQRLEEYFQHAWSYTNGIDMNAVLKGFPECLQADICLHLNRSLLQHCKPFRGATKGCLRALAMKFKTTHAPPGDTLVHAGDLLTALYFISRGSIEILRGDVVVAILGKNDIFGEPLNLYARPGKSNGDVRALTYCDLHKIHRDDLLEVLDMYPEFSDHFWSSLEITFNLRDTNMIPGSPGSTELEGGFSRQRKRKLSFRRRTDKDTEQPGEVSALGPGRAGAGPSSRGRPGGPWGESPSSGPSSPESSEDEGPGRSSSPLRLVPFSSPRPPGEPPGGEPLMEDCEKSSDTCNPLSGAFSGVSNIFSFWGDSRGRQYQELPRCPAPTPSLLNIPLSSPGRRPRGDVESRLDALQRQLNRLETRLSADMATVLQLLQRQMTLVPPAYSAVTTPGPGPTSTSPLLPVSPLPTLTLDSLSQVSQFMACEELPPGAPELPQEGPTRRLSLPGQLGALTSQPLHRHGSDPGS
Procedure, shortened: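 Competitive fluorescence polarization binding assay using membranes from cells stably expressing hERG, measuring displacement of a fluorescently tagged hERG ligand. Test compounds were run at concentrations up to 60 μM.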

[3] = biological target: Na+/K+ ATPase alpha-1/beta-1 (Rattus norvegicus, UniProt P06685+P07340); test: Inhibition of recombinant rat Na+/K+-ATPase alpha1/beta1 expressed in baculovirus infected insect Sf9 cell membranes using [gamma-32P]ATP as substrate preincubated for 20 mins followed by substrate addition measured after 30 mins by liquid scintillation counting
Procedure, shortened: as §1, with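 “counted. Activity was taken as the 1 mM ouabain-sensitive fraction.” for “counted.”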

[4] = biological target: T1, Voltage-gated inwardly rectifying potassium channel KCNH2; test: Displacement of Tracer Red from human ERG expressed in cell membranes up to 60 uM by fluorescence polarization assay
Procedure, shortened: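 Competitive fluorescence polarization displacement of a fluorescently tagged hERG ligand used membranes from cells stably expressing hERG. Compounds were tested up to 60 μM.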

[5] = biological target: Na+/K+ ATPase alpha-2/beta-1 (Rattus norvegicus, UniProt P06686+P07340); test: Inhibition of recombinant rat Na+/K+-ATPase alpha2/beta1 expressed in baculovirus infected insect Sf9 cell membranes using [gamma-32P]ATP as substrate preincubated for 20 mins followed by substrate addition measured after 30 mins by liquid scintillation counting; procedure, shortened: as §1
[6] = biological target: Na+/K+ ATPase alpha-3/beta-1 (Rattus norvegicus, UniProt P06687+P07340); test: Inhibition of recombinant rat Na+/K+-ATPase alpha3/beta1 expressed in baculovirus infected insect Sf9 cell membranes using [gamma-32P]ATP as substrate preincubated for 20 mins followed by substrate addition measured after 30 mins by liquid scintillation counting; procedure, shortened: as §1
[7] = biological target: Sodium/potassium-transporting ATPase subunit alpha-4 (Rattus norvegicus) (UniProt Q64541); test: Inhibition of Na+/K+-ATPase alpha4 in Long Evans rat cauda epididymis sperm assessed as reduction in sperm progressive motility at 10^-12 to 10^-4 M after 1 hr by SYTO staining based microscopic method
Sodium/potassium-transporting ATPase subunit alpha-4 (Rattus norvegicus), sequence (Q64541 whole entry): as the sequence (Q64541 whole entry, other chains not shown, canonical isoform) above

[8] = biological target: Sodium/potassium-transporting ATPase subunit alpha-4 (Rattus norvegicus) (UniProt Q64541); test: Inhibition of Na+/K+-ATPase alpha4 in Long Evans rat cauda epididymis sperm assessed as reduction in sperm straight line velocity at 10^-12 to 10^-4 M after 1 hr by SYTO staining based microscopic method
[9] = biological target: Sodium/potassium-transporting ATPase subunit alpha-4 (Rattus norvegicus) (UniProt Q64541); test: Inhibition of Na+/K+-ATPase alpha4 in Long Evans rat cauda epididymis sperm assessed as reduction in sperm curvilinear velocity at 10^-12 to 10^-4 M after 1 hr by SYTO staining based microscopic method
[10] = biological target: Sodium/potassium-transporting ATPase subunit alpha-4 (Rattus norvegicus) (UniProt Q64541); test: Inhibition of Na+/K+-ATPase alpha4 in Long Evans rat cauda epididymis sperm assessed as reduction in sperm average path velocity at 10^-12 to 10^-4 M after 1 hr by SYTO staining based microscopic method
[11] = biological target: Sodium/potassium-transporting ATPase subunit alpha-4 (Rattus norvegicus) (UniProt Q64541); test: Inhibition of Na+/K+-ATPase alpha4 in Long Evans rat cauda epididymis sperm assessed as reduction in sperm average path linearity at 10^-12 to 10^-4 M after 1 hr by SYTO staining based microscopic method
[12] = biological target: Sodium/potassium-transporting ATPase subunit alpha-4 (Rattus norvegicus) (UniProt Q64541); test: Inhibition of Na+/K+-ATPase alpha4 in Long Evans rat cauda epididymis sperm assessed as reduction in sperm beat cross frequency at 10^-12 to 10^-4 M after 1 hr by SYTO staining based microscopic method
[13] = biological target: Sodium/potassium-transporting ATPase subunit alpha-4 (Rattus norvegicus) (UniProt Q64541); test: Inhibition of Na+/K+-ATPase alpha4 in Long Evans rat cauda epididymis sperm assessed as reduction in sperm motility at 10^-8 M preincubated for 1 hr followed by compound washout measured up to 2 hrs by SYTO staining based microscopic method
Procedure, shortened: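 Rat cauda epididymal sperm in modified Tyrode's medium were treated with or without compound. Motility was measured by SYTO 21/CASA before and after three washes in modified Tyrode's medium, at times up to 2 h. Values are mean ± SEM of three determinations.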

MCF7 = test: Antiproliferative activity against human MCF7 cells up to 100 uM after 72 hrs by AlamarBlue assay; type: cell-based; settings: mcf7, 72 h
[14] = biological target: Sodium/potassium-transporting ATPase subunit alpha-4 (Rattus norvegicus) (UniProt Q64541); test: Inhibition of Na+/K+-ATPase alpha4 in Long Evans rat cauda epididymis sperm assessed as reduction in total sperm motility at 10^-12 to 10^-4 M after 1 hr by SYTO staining based microscopic method

In the case of `C[C@@H]1O[C@@H](O[C@H]2C[C@@H](O)[C@]3(CO)[C@H]4[C@H](O)C[C@]5(C)[C@@H](C(O)c6cn(Cc7ccc(F)cc7)nn6)CC[C@]5(O)[C@@H]4CC[C@]3(O)C2)[C@H](O)[C@H](O)[C@H]1O` (mixture of isomers), the IC50 [1] is reported as 13 to 44 nM.
`COCO[C@H]1C[C@H]2OC(C)(C)OC[C@]23[C@@H]2[C@@H](CC[C@]3(O)C1)[C@@]1(OCOC)CC[C@H](/C=N/O)[C@@]1(C)C[C@H]2OCOC` was tested, and the IC50 [1] was 1.4 to 2.9 nM.
`C[C@@H]1O[C@@H](O[C@H]2C[C@@H](O)[C@]3(CO)[C@H]4[C@H](O)C[C@]5(C)[C@@H](C(O)c6cn(Cc7ccccc7)nn6)CC[C@]5(O)[C@@H]4CC[C@]3(O)C2)[C@H](O)[C@H](O)[C@H]1O` (mixture of isomers) was tested, and the IC50 [1] was 1200 to 1500 nM.
`COCO[C@@H]1[C@H]2OC(C)(C)O[C@H]2[C@H](O[C@H]2C[C@H]3OC(C)(C)OC[C@]34[C@@H]3[C@@H](CC[C@]4(O)C2)[C@@]2(O)CC[C@H](C#N)[C@@]2(C)C[C@H]3OCOC)O[C@H]1C` gave an IC50 [1] of 33 to 62 nM.
With `COc1ccc(-c2cn(C[C@H]3CC[C@]4(O)[C@@H]5CC[C@]6(O)C[C@@H](O)C[C@@H](O)[C@]6(CO)[C@H]5[C@H](O)C[C@]34C)nn2)cc1` the IC50 [1] was 15000 to 39000 nM.
Work on `COCO[C@@H]1[C@H]2OC(C)(C)O[C@H]2[C@H](O[C@H]2C[C@H]3OC(C)(C)OC[C@]34[C@@H]3[C@@H](CC[C@]4(O)C2)[C@@]2(O)CC[C@H](C(O)CO)[C@@]2(C)C[C@H]3OCOC)O[C@H]1C` (mixture of isomers) yielded an IC50 [1] of 2100 to 3700 nM.
For `C[C@@H]1O[C@@H](O[C@H]2C[C@H]3OC(C)(C)OC[C@]34[C@H]3[C@H](O)C[C@]5(C)[C@@H](C6=CC(=O)OC6)CC[C@]5(O)[C@@H]3CC[C@]4(O)C2)[C@@H]2OC(C)(C)O[C@@H]2[C@H]1O`, the IC50 [1] was 4 to 4.3 nM.
`C[C@@H]1O[C@@H](O[C@H]2C[C@@H](O)[C@]3(CO)[C@H]4[C@H](O)C[C@]5(C)[C@@H](C6=CC(=O)OC6)CC[C@]5(O)[C@@H]4CC[C@]3(O)C2)[C@H](O)[C@H](O)[C@H]1O` [OUABAIN] was tested, and the IC50 [2] was 5800 nM.
Work on `C[C@]12C[C@@H](O)[C@H]3[C@@H](CC[C@]4(O)C[C@@H](O)C[C@@H](O)[C@]34CO)[C@@]1(O)CC[C@@H]2c1cn(Cc2ccc(F)cc2)nn1` yielded an IC50 [1] of 32 to 49 nM.
For `C#CC(O)[C@H]1CC[C@]2(OCOC)[C@@H]3CC[C@]4(O)C[C@@H](OCOC)C[C@H]5OC(C)(C)OC[C@]54[C@H]3[C@H](OCOC)C[C@]12C` (mixture of isomers), the IC50 [1] was 10 to 60 nM.
With `COCO[C@@H]1[C@H]2OC(C)(C)O[C@H]2[C@H](O[C@H]2C[C@H]3OC(C)(C)OC[C@]34[C@@H]3[C@@H](CC[C@]4(O)C2)[C@@]2(O)CC[C@H](C=O)[C@@]2(C)C[C@H]3OCOC)O[C@H]1C` the IC50 [1] was 4.9 to 7.1 nM.
`COCO[C@@H]1[C@H]2OC(C)(C)O[C@H]2[C@H](O[C@H]2C[C@H]3OC(C)(C)OC[C@]34[C@@H]3[C@@H](CC[C@]4(O)C2)[C@@]2(O)CC[C@H](C(O)c4cn(Cc5ccc(F)cc5)nn4)[C@@]2(C)C[C@H]3OCOC)O[C@H]1C` (mixture of isomers) gave an IC50 [1] of 12 to 70 nM.
With `COCO[C@@H]1[C@H]2OC(C)(C)O[C@H]2[C@H](O[C@H]2C[C@H]3OC(C)(C)OC[C@]34[C@@H]3[C@@H](CC[C@]4(O)C2)[C@@]2(O)CC[C@H](CO)[C@@]2(C)C[C@H]3OCOC)O[C@H]1C` the IC50 [3] was over 100000 nM, the “inhibition (INH)” value [4] was “Not Active” and the IC50 [5] was over 100000 nM. The IC50 [6] was over 100000 nM, the inhibition [7] was “Active” and the inhibition [8] was “Active”. For the same molecule, the inhibition [9] was “Active”, the inhibition [10] was “Active” and the inhibition [11] was “Active”. The inhibition [12] was “Active”, the inhibition [13] was “Active” and the Activity (MCF7) was “Non-Toxic”. The inhibition [14] was “Active”.
For `COCO[C@H]1C[C@H]2OC(C)(C)OC[C@]23[C@@H]2[C@@H](CC[C@]3(O)C1)[C@@]1(OCOC)CC[C@H](C(O)C(F)(F)F)[C@@]1(C)C[C@H]2OCOC` (mixture of isomers), the IC50 [1] was 5600 to 5900 nM.
For `COCO[C@H]1C[C@H]2OC(C)(C)OC[C@]23[C@@H]2[C@@H](CC[C@]3(O)C1)[C@@]1(OCOC)CC[C@H](C(=O)O)[C@@]1(C)C[C@H]2OCOC`, the IC50 [1] was 39 to 77 nM.
`COCO[C@H]1C[C@H]2OC(C)(C)OC[C@]23[C@@H]2[C@@H](CC[C@]3(O)C1)[C@@]1(OCOC)CC[C@H](CO)[C@@]1(C)C[C@H]2OCOC` was tested, and the IC50 [3] was over 100000 nM, the “inhibition (INH)” value [4] was “Not Active” and the IC50 [5] was 6600 nM. The IC50 [6] was over 100000 nM, the inhibition [7] was “Active” and the inhibition [8] was “Active”. The inhibition [9] was “Active”, the inhibition [10] was “Active” and the inhibition [11] was “Active”. For the same molecule, the inhibition [12] was “Active”, the inhibition [13] was “Active” and the Activity (MCF7) was “Non-Toxic”. The inhibition [14] was “Active”.
In the case of `COCO[C@H]1C[C@H]2OC(C)(C)OC[C@]23[C@@H]2[C@@H](CC[C@]3(O)C1)[C@@]1(OCOC)CC[C@H](C#N)[C@@]1(C)C[C@H]2OCOC`, the IC50 [1] is reported as 16000 to 37000 nM.
In the case of `C[C@]12C[C@@H](O)[C@H]3[C@@H](CC[C@]4(O)C[C@@H](O)C[C@@H](O)[C@]34CO)[C@@]1(O)CC[C@@H]2c1cn(Cc2ccc(Cl)cc2)nn1`, the IC50 [1] is reported as 32 to 43 nM.
For `COCO[C@H]1C[C@H]2OC(C)(C)OC[C@]23[C@@H]2[C@@H](CC[C@]3(O)C1)[C@@]1(OCOC)CC[C@H](c3cn(Cc4ccccc4)nn3)[C@@]1(C)C[C@H]2OCOC`, the IC50 [1] was 5 to 6.9 nM.
